ChEMBL document CHEMBL4689842, “EUbOPEN Chemogenomics Library wave 1” (2021)

Experiments:
Fibroblast = test: Incucyte cell viability with human fibroblast; format: toxicity, cell-based; settings: 10 µM, compound concentration 10 uM; further: filed as whole numbers so only -1 and 0 and 1 occur
HEK-293T = test: Multiplex assay against HEK293T; format: toxicity, cell-based; settings: human;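 on Population Tubulin-Different-Phenotype (%): share of the cells with healthy nuclei that show this phenotype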
In short: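 Phenotypes for tubulin, mitochondrial mass and membrane permeability are expressed as per cents of healthy-nucleus cells. Cells were stained live at seeding with Hoechst33342, BioTracker Green Microtubule Cytoskeleton Dye, MitoTracker Red and Annexin V Alexa Fluor 680, then imaged after compound addition on a CQ1 microscope at 37°C and 5% CO2. Machine-learning gating in CellPathfinder separated Hoechst high-intensity objects from normal cells, divided normal cells by nuclear state (healthy, pyknosed, fragmented) and divided pyknosed cells into mitotic or apoptotic.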

[1] = 12 h, 1 µM, compound concentration 1 uM, replicate 1
[2] = 12 h, 1 µM, compound concentration 1 uM, replicate 2
[3] = 12 h, 10 µM, compound concentration 10 uM, replicate 1
[4] = 12 h, 10 µM, compound concentration 10 uM, replicate 2
[5] = 24 h, 1 µM, compound concentration 1 uM, replicate 1
[6] = 24 h, 1 µM, compound concentration 1 uM, replicate 2
[7] = 24 h, 10 µM, compound concentration 10 uM, replicate 1
[8] = 24 h, 10 µM, compound concentration 10 uM, replicate 2
[9] = 48 h, 1 µM, compound concentration 1 uM, replicate 1
[10] = 48 h, 1 µM, compound concentration 1 uM, replicate 2
[11] = 48 h, 10 µM, compound concentration 10 uM, replicate 1
[12] = 48 h, 10 µM, compound concentration 10 uM, replicate 2

Structure (SMILES): CCCn1c(=O)c2[nH]c(C34CC5CC(CC3C5)C4)nc2n(CCC)c1=O [ROLOFYLLINE]
- Growth Rate (Fibroblast; 0 h, replicate number 1, timepoint 0 hours): 0
- Growth Rate (Fibroblast; 6 h, replicate number 1, timepoint 6 hours): 0
- Growth Rate (Fibroblast; 12 h, replicate number 1, timepoint 12 hours): 0
- Growth Rate (Fibroblast; 18 h, replicate number 1, timepoint 18 hours): 0
- Growth Rate (Fibroblast; 24 h, replicate number 1, timepoint 24 hours): 0
- Population Apoptotic (%) (HEK-293T; [1]): 63%
- Population Fragmented Nuclei (%) (HEK-293T; [1]): 14%
- Population Healthy Nuclei (%) (HEK-293T; [1]): 30%
- Population Hoechst High Intensity Objects (%) (HEK-293T; [1]): 15%
- Population Membrane Permeable-Phenotype (%) (HEK-293T; [1]): 3%
- Population Mitochondria Different-Phenotype (%) (HEK-293T; [1]): 84%
- Population Mitotic Cells (%) (HEK-293T; [1]): 36%
- Population Normal (%) (HEK-293T; [1]): 84%
- Population Pyknosed Nuclei (%) (HEK-293T; [1]): 55%
- Population Tubulin-Different-Phenotype (%) (HEK-293T; [1]): 70%
- Total Cell Count (HEK-293T; [1]): 200
- Population Apoptotic (%) (HEK-293T; [2]): 12%
- Population Fragmented Nuclei (%) (HEK-293T; [2]): 6%
- Population Healthy Nuclei (%) (HEK-293T; [2]): 43%
- Population Hoechst High Intensity Objects (%) (HEK-293T; [2]): 4%
- Population Membrane Permeable-Phenotype (%) (HEK-293T; [2]): 10%
- Population Mitochondria Different-Phenotype (%) (HEK-293T; [2]): 18%
- Population Mitotic Cells (%) (HEK-293T; [2]): 87%
- Population Normal (%) (HEK-293T; [2]): 95%
- Population Pyknosed Nuclei (%) (HEK-293T; [2]): 50%
- Population Tubulin-Different-Phenotype (%) (HEK-293T; [2]): 15%
- Total Cell Count (HEK-293T; [2]): 185
- Population Apoptotic (%) (HEK-293T; [3]): 78%
- Population Fragmented Nuclei (%) (HEK-293T; [3]): 12%
- Population Healthy Nuclei (%) (HEK-293T; [3]): 28%
- Population Hoechst High Intensity Objects (%) (HEK-293T; [3]): 15%
- Population Membrane Permeable-Phenotype (%) (HEK-293T; [3]): 1%
- Population Mitochondria Different-Phenotype (%) (HEK-293T; [3]): 96%
- Population Mitotic Cells (%) (HEK-293T; [3]): 21%
- Population Normal (%) (HEK-293T; [3]): 84%
- Population Pyknosed Nuclei (%) (HEK-293T; [3]): 59%
- Population Tubulin-Different-Phenotype (%) (HEK-293T; [3]): 80%
- Total Cell Count (HEK-293T; [3]): 256
- Population Apoptotic (%) (HEK-293T; [4]): 41%
- Population Fragmented Nuclei (%) (HEK-293T; [4]): 5%
- Population Healthy Nuclei (%) (HEK-293T; [4]): 24%
- Population Hoechst High Intensity Objects (%) (HEK-293T; [4]): 9%
- Population Membrane Permeable-Phenotype (%) (HEK-293T; [4]): 12%
- Population Mitochondria Different-Phenotype (%) (HEK-293T; [4]): 84%
- Population Mitotic Cells (%) (HEK-293T; [4]): 58%
- Population Normal (%) (HEK-293T; [4]): 90%
- Population Pyknosed Nuclei (%) (HEK-293T; [4]): 69%
- Population Tubulin-Different-Phenotype (%) (HEK-293T; [4]): 87%
- Total Cell Count (HEK-293T; [4]): 143
- Population Apoptotic (%) (HEK-293T; [5]): 50%
- Population Fragmented Nuclei (%) (HEK-293T; [5]): 14%
- Population Healthy Nuclei (%) (HEK-293T; [5]): 32%
- Population Hoechst High Intensity Objects (%) (HEK-293T; [5]): 22%
- Population Membrane Permeable-Phenotype (%) (HEK-293T; [5]): 1%
- Population Mitochondria Different-Phenotype (%) (HEK-293T; [5]): 77%
- Population Mitotic Cells (%) (HEK-293T; [5]): 49%
- Population Normal (%) (HEK-293T; [5]): 77%
- Population Pyknosed Nuclei (%) (HEK-293T; [5]): 53%
- Population Tubulin-Different-Phenotype (%) (HEK-293T; [5]): 83%
- Total Cell Count (HEK-293T; [5]): 212
- Population Apoptotic (%) (HEK-293T; [6]): 15%
- Population Fragmented Nuclei (%) (HEK-293T; [6]): 4%
- Population Healthy Nuclei (%) (HEK-293T; [6]): 59%
- Population Hoechst High Intensity Objects (%) (HEK-293T; [6]): 3%
- Population Membrane Permeable-Phenotype (%) (HEK-293T; [6]): 11%
- Population Mitochondria Different-Phenotype (%) (HEK-293T; [6]): 17%
- Population Mitotic Cells (%) (HEK-293T; [6]): 85%
- Population Normal (%) (HEK-293T; [6]): 96%
- Population Pyknosed Nuclei (%) (HEK-293T; [6]): 36%
- Population Tubulin-Different-Phenotype (%) (HEK-293T; [6]): 38%
- Total Cell Count (HEK-293T; [6]): 228
- Population Apoptotic (%) (HEK-293T; [7]): 77%
- Population Fragmented Nuclei (%) (HEK-293T; [7]): 13%
- Population Healthy Nuclei (%) (HEK-293T; [7]): 31%
- Population Hoechst High Intensity Objects (%) (HEK-293T; [7]): 14%
- Population Membrane Permeable-Phenotype (%) (HEK-293T; [7]): 2%
- Population Mitochondria Different-Phenotype (%) (HEK-293T; [7]): 97%
- Population Mitotic Cells (%) (HEK-293T; [7]): 22%
- Population Normal (%) (HEK-293T; [7]): 85%
- Population Pyknosed Nuclei (%) (HEK-293T; [7]): 54%
- Population Tubulin-Different-Phenotype (%) (HEK-293T; [7]): 71%
- Total Cell Count (HEK-293T; [7]): 255
- Population Apoptotic (%) (HEK-293T; [8]): 40%
- Population Fragmented Nuclei (%) (HEK-293T; [8]): 7%
- Population Healthy Nuclei (%) (HEK-293T; [8]): 38%
- Population Hoechst High Intensity Objects (%) (HEK-293T; [8]): 7%
- Population Membrane Permeable-Phenotype (%) (HEK-293T; [8]): 22%
- Population Mitochondria Different-Phenotype (%) (HEK-293T; [8]): 75%
- Population Mitotic Cells (%) (HEK-293T; [8]): 60%
- Population Normal (%) (HEK-293T; [8]): 92%
- Population Pyknosed Nuclei (%) (HEK-293T; [8]): 53%
- Population Tubulin-Different-Phenotype (%) (HEK-293T; [8]): 87%
- Total Cell Count (HEK-293T; [8]): 150
- Population Apoptotic (%) (HEK-293T; [9]): 50%
- Population Fragmented Nuclei (%) (HEK-293T; [9]): 20%
- Population Healthy Nuclei (%) (HEK-293T; [9]): 27%
- Population Hoechst High Intensity Objects (%) (HEK-293T; [9]): 23%
- Population Membrane Permeable-Phenotype (%) (HEK-293T; [9]): 4%
- Population Mitochondria Different-Phenotype (%) (HEK-293T; [9]): 61%
- Population Mitotic Cells (%) (HEK-293T; [9]): 49%
- Population Normal (%) (HEK-293T; [9]): 76%
- Population Pyknosed Nuclei (%) (HEK-293T; [9]): 52%
- Population Tubulin-Different-Phenotype (%) (HEK-293T; [9]): 70%
- Total Cell Count (HEK-293T; [9]): 227
- Population Apoptotic (%) (HEK-293T; [10]): 8%
- Population Fragmented Nuclei (%) (HEK-293T; [10]): 6%
- Population Healthy Nuclei (%) (HEK-293T; [10]): 78%
- Population Hoechst High Intensity Objects (%) (HEK-293T; [10]): 4%
- Population Membrane Permeable-Phenotype (%) (HEK-293T; [10]): 14%
- Population Mitochondria Different-Phenotype (%) (HEK-293T; [10]): 7%
- Population Mitotic Cells (%) (HEK-293T; [10]): 91%
- Population Normal (%) (HEK-293T; [10]): 95%
- Population Pyknosed Nuclei (%) (HEK-293T; [10]): 15%
- Population Tubulin-Different-Phenotype (%) (HEK-293T; [10]): 30%
- Total Cell Count (HEK-293T; [10]): 417
- Population Apoptotic (%) (HEK-293T; [11]): 64%
- Population Fragmented Nuclei (%) (HEK-293T; [11]): 18%
- Population Healthy Nuclei (%) (HEK-293T; [11]): 31%
- Population Hoechst High Intensity Objects (%) (HEK-293T; [11]): 12%
- Population Membrane Permeable-Phenotype (%) (HEK-293T; [11]): 4%
- Population Mitochondria Different-Phenotype (%) (HEK-293T; [11]): 98%
- Population Mitotic Cells (%) (HEK-293T; [11]): 35%
- Population Normal (%) (HEK-293T; [11]): 87%
- Population Pyknosed Nuclei (%) (HEK-293T; [11]): 50%
- Population Tubulin-Different-Phenotype (%) (HEK-293T; [11]): 87%
- Total Cell Count (HEK-293T; [11]): 257
- Population Apoptotic (%) (HEK-293T; [12]): 67%
- Population Fragmented Nuclei (%) (HEK-293T; [12]): 11%
- Population Healthy Nuclei (%) (HEK-293T; [12]): 55%
- Population Hoechst High Intensity Objects (%) (HEK-293T; [12]): 7%
- Population Membrane Permeable-Phenotype (%) (HEK-293T; [12]): 16%
- Population Mitochondria Different-Phenotype (%) (HEK-293T; [12]): 62%
- Population Mitotic Cells (%) (HEK-293T; [12]): 32%
- Population Normal (%) (HEK-293T; [12]): 92%
- Population Pyknosed Nuclei (%) (HEK-293T; [12]): 32%
- Population Tubulin-Different-Phenotype (%) (HEK-293T; [12]): 86%
- Total Cell Count (HEK-293T; [12]): 185
